Measurements published in ChEMBL document CHEMBL1955832, “Facile synthesis, characterization and pharmacological activities of 3,6-disubstituted 1,2,4-triazolo[3,4-b][1,3,4]thiadiazoles and 5,6-dihydro-3,6-disubstituted-1,2,4-triazolo[3,4-b][1,3,4]thiadiazoles” (2012).
Values after ≈ are worked out from the molar mass of the structure shown. Active and inactive are the calls of the source. The calls are words filed in the database; no cut-off is given here.

Columns and labels:
[1] = tested on: Mus musculus; assay: Analgesic activity Wistar albino mouse assessed as tail withdrawal latency time at 100 mg/kg, po administered by intragastric tube after 120 mins (reference value: 1.363 +/- 0.1297 sec); type: functional
[2] = tested on: Mus musculus; assay: Analgesic activity Wistar albino mouse assessed as tail withdrawal latency time at 100 mg/kg, po administered by intragastric tube after 60 mins (reference value: 1.363 +/- 0.1297 sec); type: functional
[3] = tested on: Trichophyton mentagrophytes; assay: Antifungal activity against recultured Trichophyton mentagrophytes at MIC after 3 to 4 days; type: functional
[4] = tested on: Mus musculus; assay: Analgesic activity Wistar albino mouse assessed as tail withdrawal latency time at 100 mg/kg, po administered by intragastric tube after 180 mins (reference value: 1.363 +/- 0.1297 sec); type: functional
[5] = tested on: Rattus norvegicus; assay: Antiinflammatory activity rat assessed as reduction of carrageenan-induced paw oedema at 100 mg/kg, po administered 30 mins before carrageenan challenge measured after 60 to 180 mins; type: functional, organism-based; parameters: dose 100 mg/kg
Outline: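 Rats randomly assigned, 100 mg/kg orally as suspension in 1% carboxymethyl cellulose, 30 min before carrageenan injected into right hind paw. Paw thickness measured with vernier callipers at 60, 120 and 180 min. Diclofenac reference; mean ± SEM, n = 6, vs vehicle control.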

[6] = tested on: Staphylococcus aureus; assay: Antibacterial activity against Staphylococcus aureus ATTC 25923 at MIC after 3 to 4 days by disc diffusion method; type: functional
Outline: (§1)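 Agar well diffusion: seeded agar plates dried 1 h at 37 °C, wells punched and filled with test compound at MIC level in DMSO; DMSO solvent control. Plates in triplicate, kept at 37 °C for 3–4 days; zone of inhibition read.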

[7] = tested on: Talaromyces marneffei; assay: Antifungal activity against recultured Penicillium marneffei by serial plate dilution method; type: functional
[8] = tested on: Aspergillus fumigatus; assay: Antifungal activity against Aspergillus fumigatus NCIM 902 at MIC after 3 to 4 days; type: functional
[9] = tested on: Escherichia coli; assay: Antibacterial activity against Escherichia coli ATTC 25922 at MIC after 3 to 4 days by disc diffusion method; type: functional; outline: as §1
[10] = tested on: Aspergillus flavus; assay: Antifungal activity against Aspergillus flavus NCIM 524 by serial plate dilution method; type: functional
[11] = tested on: Pseudomonas aeruginosa; assay: Antibacterial activity against Pseudomonas aeruginosa ATTC 27853 at MIC after 3 to 4 days by disc diffusion method; type: functional; outline: as §1
[12] = tested on: Escherichia coli; assay: Antibacterial activity against Escherichia coli ATTC 25922 after 16 to 18 hrs by serial dilution method; type: functional
Outline: (§2)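 Serial drug dilutions in Mueller-Hinton broth adjusted to pH 5.0 with phosphate buffer, inoculated with standardized bacterial suspension, incubated 16–18 h at 37 °C; MIC taken as lowest concentration without conspicuous growth.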

[13] = tested on: Trichophyton mentagrophytes; assay: Antifungal activity against recultured Trichophyton mentagrophytes by serial plate dilution method; type: functional
[14] = tested on: Radical scavenging activity; assay: Antioxidant activity of the compound assessed as DPPH radical scavenging activity at 800 ug/ml after 20 mins; type: functional
Outline: (§3)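 Compound dissolved in methylene dichloride at the stated concentration, mixed with 4 mL 0.1 mM methanolic DPPH, held 20 min at ambient temperature; absorbance read at 517 nm. Scavenging % = (A_DPPH − A_test)/A_DPPH × 100. Triplicate; ascorbic acid positive control.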

[15] = tested on: Klebsiella pneumoniae; assay: Antibacterial activity against recultured Klebsiella pneumoniae after 16 to 18 hrs by serial dilution method; type: functional; outline: as §2
[16] = tested on: Pseudomonas aeruginosa; assay: Antibacterial activity against Pseudomonas aeruginosa ATTC 27853 after 16 to 18 hrs by serial dilution method; type: functional; outline: as §2
[17] = tested on: Aspergillus fumigatus; assay: Antifungal activity against Aspergillus fumigatus NCIM 902 by serial plate dilution method; type: functional
[18] = tested on: Radical scavenging activity; assay: Antioxidant activity of the compound assessed as DPPH radical scavenging activity at 400 ug/ml after 20 mins; type: functional; outline: as §3
[19] = tested on: Talaromyces marneffei; assay: Antifungal activity against recultured Penicillium marneffei at MIC after 3 to 4 days; type: functional
[20] = tested on: Klebsiella pneumoniae; assay: Antibacterial activity against recultured Klebsiella pneumoniae at MIC after 3 to 4 days by disc diffusion method; type: functional; outline: as §1
[21] = tested on: Staphylococcus aureus; assay: Antibacterial activity against Staphylococcus aureus ATTC 25923 after 16 to 18 hrs by serial dilution method; type: functional; outline: as §2
[22] = tested on: Aspergillus flavus; assay: Antifungal activity against Aspergillus flavus NCIM 524 at MIC after 3 to 4 days; type: functional
[23] = tested on: Radical scavenging activity; assay: Antioxidant activity of the compound assessed as DPPH radical scavenging activity at 200 ug/ml after 20 mins; type: functional; outline: as §3

| MIC [7] [µM] | MIC [10] [µM] | MIC [12] [µM] | MIC [13] [µM] | MIC [15] [µM] | MIC [16] [µM] | MIC [17] [µM] | SMILES | Time [1] [s] | Time [2] [s] | diameter of the inhibition zone (DIZ) [3] [mm] | Time [4] [s] | Activity [5] | diameter of the inhibition zone (DIZ) [6] [mm] | diameter of the inhibition zone (DIZ) [8] [mm] | diameter of the inhibition zone (DIZ) [9] [mm] | diameter of the inhibition zone (DIZ) [11] [mm] | inhibition [14] [%] | inhibition [18] [%] | diameter of the inhibition zone (DIZ) [19] [mm] | diameter of the inhibition zone (DIZ) [20] [mm] | also measured |
| --- | --- | --- | --- | --- | --- | --- | --- | --- | --- | --- | --- | --- | --- | --- | --- | --- | --- | --- | --- | --- | --- |
| 31.1 (≈ 12.5 µg/mL) | 31.1 (≈ 12.5 µg/mL) | 31.1 (≈ 12.5 µg/mL) | 15.5 (≈ 6.25 µg/mL) | 31.1 (≈ 12.5 µg/mL) | 15.5 (≈ 6.25 µg/mL) | 31.1 (≈ 12.5 µg/mL) | COc1ccc(Br)c(-c2nnc3sc(-c4ccc(N)cc4)nn23)c1 | 3.563 | 3.675 | 16 | 2.425 | Active | 11 | 11 | 11 | 16 | 75.9 | 68 | 11 | 11 | MIC [21]: 31.1 µM (≈ 12.5 µg/mL); diameter of the inhibition zone (DIZ) [22]: 11 mm; inhibition [23]: 60.3% |
| 29.5 (≈ 12.5 µg/mL) | 29.5 (≈ 12.5 µg/mL) | 29.5 (≈ 12.5 µg/mL) | 29.5 (≈ 12.5 µg/mL) | 29.5 (≈ 12.5 µg/mL) | 29.5 (≈ 12.5 µg/mL) | 29.5 (≈ 12.5 µg/mL) | COc1ccc(Br)c(-c2nnc3n2NC(c2cccc(Cl)c2)S3)c1 (stereo not drawn) | 3.623 | 3.546 | 11 | 2.235 | Active | 11 | 11 | 11 | 11 | 62.5 | 44.7 | 11 | 11 | MIC [21]: 29.5 µM (≈ 12.5 µg/mL); diameter of the inhibition zone (DIZ) [22]: 11 mm; inhibition [23]: 35.9% |
| 26.2 (≈ 12.5 µg/mL) | 13.1 (≈ 6.25 µg/mL) | 13.1 (≈ 6.25 µg/mL) | 13.1 (≈ 6.25 µg/mL) | 13.1 (≈ 6.25 µg/mL) | 26.2 (≈ 12.5 µg/mL) | 13.1 (≈ 6.25 µg/mL) | COc1ccc(Br)c(-c2nnc3sc(-c4cc([N+](=O)[O-])cc([N+](=O)[O-])c4)nn23)c1 | 3.563 | 3.675 | 16 | 2.425 | Active | 16 | 16 | 16 | 11 | 78 | 68.4 | 11 | 16 | MIC [21]: 13.1 µM (≈ 6.25 µg/mL); diameter of the inhibition zone (DIZ) [22]: 16 mm; inhibition [23]: 58.5% |
| 14.4 (≈ 6.25 µg/mL) | 14.4 (≈ 6.25 µg/mL) | 28.8 (≈ 12.5 µg/mL) | 28.8 (≈ 12.5 µg/mL) | 14.4 (≈ 6.25 µg/mL) | 14.4 (≈ 6.25 µg/mL) | 14.4 (≈ 6.25 µg/mL) | COc1ccc(Br)c(-c2nnc3n2NC(c2ccc([N+](=O)[O-])cc2)S3)c1 (stereo not drawn) | 3.563 | 3.675 | 11 | 2.425 | Active | 11 | 16 | 11 | 16 | 82.7 | 72.4 | 16 | 16 | MIC [21]: 28.8 µM (≈ 12.5 µg/mL); diameter of the inhibition zone (DIZ) [22]: 16 mm; inhibition [23]: 53.2% |
| 16.1 (≈ 6.8 µg/mL) | 16.1 (≈ 6.8 µg/mL) | 14.8 (≈ 6.25 µg/mL) | 16.1 (≈ 6.8 µg/mL) | 14.8 (≈ 6.25 µg/mL) | 14.8 (≈ 6.25 µg/mL) | 16.1 (≈ 6.8 µg/mL) | COc1ccc(Br)c(-c2nnc3n2NC(c2ccc(Cl)cc2)S3)c1 (stereo not drawn) | 3.563 | 3.675 | 16 | 2.425 | Active | 11 | 16 | 16 | 16 | 63.4 | 48.1 | 11 | 16 | MIC [21]: 29.5 µM (≈ 12.5 µg/mL); diameter of the inhibition zone (DIZ) [22]: 16 mm; inhibition [23]: 42.3% |
| 14.5 (≈ 6.25 µg/mL) | 14.5 (≈ 6.25 µg/mL) | 28.9 (≈ 12.5 µg/mL) | 14.5 (≈ 6.25 µg/mL) | 28.9 (≈ 12.5 µg/mL) | 28.9 (≈ 12.5 µg/mL) | 14.5 (≈ 6.25 µg/mL) | COc1ccc(Br)c(-c2nnc3sc(-c4ccc([N+](=O)[O-])cc4)nn23)c1 | 3.263 | 3.375 | 16 | 2.663 | Active | 11 | 16 | 11 | 11 | 71.9 | 68.1 | 16 | 11 | MIC [21]: 28.9 µM (≈ 12.5 µg/mL); diameter of the inhibition zone (DIZ) [22]: 16 mm; inhibition [23]: 62.9% |
